Screens: PubChem BioAssay, several laboratories
In the library only some 1.6% were active in any assay of this set; here they are far more common.
Smad3 FoxH1 inh = Smad3 (human) transcription factor binding inhibition | AID 630 | 88,000 tested, 0.29% active | TR-FRET Smad3/Dy647-FoxH1 peptide binding, europium anti-His | P84022 | inhibition, % at 25 µM;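 active = compounds that reduce the energy-transfer binding signal between the protein and its labelled peptide by more than half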;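 note: 0% = Smad3 plus labelled peptide maximal FRET and 100% = peptide-only background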
Target sequence (P84022 whole entry, looked up): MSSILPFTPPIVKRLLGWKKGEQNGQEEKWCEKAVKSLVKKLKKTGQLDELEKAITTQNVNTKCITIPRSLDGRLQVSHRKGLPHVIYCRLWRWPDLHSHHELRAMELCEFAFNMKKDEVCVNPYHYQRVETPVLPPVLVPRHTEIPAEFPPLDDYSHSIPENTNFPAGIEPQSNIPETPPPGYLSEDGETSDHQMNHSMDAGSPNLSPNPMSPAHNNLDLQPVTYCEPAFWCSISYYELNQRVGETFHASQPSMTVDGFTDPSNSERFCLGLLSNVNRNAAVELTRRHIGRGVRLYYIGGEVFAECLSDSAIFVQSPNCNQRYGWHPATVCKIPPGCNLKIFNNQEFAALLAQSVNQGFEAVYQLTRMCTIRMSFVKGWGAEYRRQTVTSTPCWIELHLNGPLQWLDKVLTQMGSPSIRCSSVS
Rev-RRE block = inhibitors of HIV-1 Rev-RRE RNA interaction | inhibition, % at 8 µM | Rev peptide-RRE RNA binding, FRET | P05866 | 97,000 tested, 0.79% active;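 active = inhibition above the screen-wide mean plus 3 SD, cut at about 35% in these data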;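 note: 0% = median DMSO wells and 100% = median Neomycin B control wells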
Target sequence (P05866 whole entry, looked up): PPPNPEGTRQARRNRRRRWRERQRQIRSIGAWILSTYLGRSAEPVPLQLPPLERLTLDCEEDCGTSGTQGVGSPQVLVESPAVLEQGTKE
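Test system: Cy5-tagged RRE RNA duplex with fluorescein-tagged Rev peptide | Read-out: % inhibition of FRET ratio versus controls | Probe or stimulus: Labelled Rev peptide | Incubation: 5 min RNA-compound premix plus 15 min binding step, 25 °C | Technique: FRET fluorescence readout | Benchmarks: DMSO low control, neomycin B high control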
sEH activator = increases human soluble epoxide hydrolase activity; purified human sEH enzymatic activity, activator screen; 91,000 tested, 0.04% active; activation, % at 2 µM; P34913; in the data active = activation above about 37%
sEH inh = inhibitors of human soluble epoxide hydrolase | P34913 | recombinant human sEH enzymatic activity assay | inhibition, % at 2 µM | 91,000 tested, 0.34% active | AID 707; in the data active = inhibition above about 80%
Mac1 fbg enh = increases human CD11b/CD18 adhesion to fibrinogen | P05107+P11215 | K562 CD11b/CD18 adhesion to fibrinogen, ATPlite luminescence | activation, % at 10 µM | 93,000 tested, 0.07% active | AID 1499;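 active = 10 µM primary screen giving 50% or more activity, confirmed by 40% or more on retest at that dose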
Mac1 fbg inh = CD11b/CD18-fibrinogen binding inhibition; P05107+P11215; K562 CD11b/CD18 adhesion to fibrinogen, ATPlite luminescence; Mn2+ added to activate the integrin; inhibition, % at 10 µM; 93,000 tested, 0.54% active; AID 1497;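 active = primary inhibition of 50% or more at 10 µM, then 40% or more on retest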
The depositor's hits bear a star; / = not tested or not shown; [ ] = remark or other dose.

SMILES | Smad3 FoxH1 inh | Rev-RRE block | sEH activator | sEH inh | Mac1 fbg enh | Mac1 fbg inh
COc1ccc2[nH]c3c(NCCN(C(C)C)C(C)C)ncnc3c2c1 | -2 | 10 | 2 | -3 | -5 | -8
COc1ccc(C(=O)Nc2nc(-c3cccs3)cs2)cc1 | 0 | 14 | 10 | -9 | -7 | 92
O=C(O)c1ccc(S(=O)(=O)N=Nc2c(O)[nH]c3ccccc23)cc1 | 40 | / | / | / | / | /
O=C(Nc1ccc(Cc2ccncc2)cc1)C1CCC(N2C(=O)C3C4C=CC(C5CC45)C3C2=O)CC1 (configuration not stated) | 3 | 2 | -87 | 86* | -1 | 7
CC(C)(C)NC(=O)CSc1nc(O)cc(=O)n1-c1ccccc1F | 0 | 53* | / | / | -2 | -1
CCCCCCN1C=CC(=C/C=C(\C#N)C(=O)OCC)C=C1 | -5 | 139*[fluorescence artefact?] | / | / | / | /
O=[N+]([O-])c1cccc(NC(=S)NCCc2ccccc2)c1 | / | / | / | / | -8 | 104*
O=C(O)c1ccc2c(c1C(=O)O)C(=O)OC2(c1ccc(O)cc1)c1ccc(O)cc1 | 78* | / | / | / | / | /
COc1ccc(CC(=O)Nc2ccc(-c3nnc(-c4ccccc4)o3)cc2)cc1OC | -110 | -1 | -21 | 20 | 26 | 2
COC(=O)c1cc(-c2ccc3ccccc3c2)[nH]c(=O)c1C#N | 4 | / | / | / | / | /
O=C(O)CSc1ccc(N=C=S)cc1 | 0 | / | / | / | / | /
O=C1c2cccnc2C(=O)N1Cc1ccccc1 | -15 | / | / | / | / | /
O=C(O)[C@@H]1[C@H](C(=O)NCc2cccnc2)[C@@H]2CC[C@H]1O2 | -4 | / | / | / | / | /
COc1cccc(OC)c1NC(=O)Cc1nn(C)c(=O)c2ccccc12 | -3 | 7 | 6 | -4 | -4 | -7
Cc1nc(NCc2ccco2)c2c(C)c(C)sc2n1 | 10 | 4 | 5 | -3 | -6 | 83*
CCc1cc(C(=O)COc2ccccc2F)c(O)cc1O | 0 | 4 | / | / | -8 | 84*
CC(C)CN1C(=O)c2ccc(C(=O)NCc3ccc4c(c3)OCO4)cc2C1=O | -15 | 15 | -82 | 81* | -4 | 14
CCOC(=O)c1c(C)oc2c1c(C(c1cccnc1)N1CCCCC1)c(O)c1ccccc12 (configuration not stated) | 74* | -10 | 2 | 2 | -3 | 53
CC1(C)O[C@@H]2[C@@H](CO[C@H]2c2[nH]nc3c(=O)[nH]c(=O)[nH]c23)O1 | -14 | / | / | / | / | /
C[C@H](C(=O)c1ccccc1)[C@@H](c1ccccc1)N1CCOCC1 | 11 | / | / | / | / | /
COC(=O)c1ccccc1NC(=S)N(Cc1ccc2c(c1)OCO2)Cc1cc2cccc(C)c2[nH]c1=O | / | / | / | / | 10 | -1
CCn1c2ccccc2c2cc(NC(=O)c3ccc(Br)o3)ccc21 | 0 | 76* | 11 | -8 | 12 | -30
Fc1ccc(NC(=S)N2N=CCC2c2ccccc2)cc1 (configuration not stated) | -7 | 0 | -2 | 5 | -1 | -14
O=[N+]([O-])c1ccc(N/N=C/c2cn(-c3ccccc3)nc2-c2ccccc2)cc1 | / | 64* | 6 | -3 | / | /
O=C(COC(=O)c1ccc(S(=O)(=O)NCc2ccco2)cc1)NC1CCCCCC1 | / | 6 | -90 | 90* | -2 | 4
SMILES | Smad3 FoxH1 inh | Rev-RRE block | sEH activator | sEH inh | Mac1 fbg enh | Mac1 fbg inh
C=CCNc1nc(-c2c(C)nc3sccn23)cs1 | 12 | 2 | 2 | 2 | / | /
O=C1CC(O)(C(F)F)Oc2ccc3ccccc3c21 (configuration not stated) | -2 | 2 | 8 | -9 | 0 | -5
CCNC(=S)NNC(=O)c1cc(-c2cccc(C)c2)nc2ccccc12 | / | 1 | 10 | -10 | -5 | 60*
N#CC(C(=O)NCc1ccccc1)c1nc2ccccc2nc1N1CCCC1 (configuration not stated) | / | 62* | -14 | 13 | 17 | -4
NC(Cc1ccccc1)=NCC(=O)O | -3 | / | / | / | / | /
CCCN(S(=O)(=O)c1ccc(OCC)cc1)S(=O)(=O)c1cccs1 | -3 | 21 | 7 | -9 | 2 | -8
Clc1ccc(OCCN2CCN(c3ncnc4sccc34)CC2)cc1 | / | / | / | / | -8 | 99*
NS(=O)(=O)c1ccc(N=Nc2ccc[nH]c2=O)cc1 | 43 | / | / | / | / | /
Cc1cc(C(=O)CSc2nnc(-c3ccco3)o2)c(C)n1Cc1ccco1 | -29 | -8 | 10 | -13 | 17 | 15
CCCCC(CC)CNC(=O)C1CCCN(S(=O)(=O)c2cnc[nH]2)C1 (configuration not stated) | -10 | -1 | -83 | 83* | 0 | -10
O=c1oc2c3c4c(cc2c(C(F)(F)F)c1CCN1CCOCC1)CCCN4CCC3 | 2 | 113*[fluorescence artefact?] | 6 | -6 | 4 | -23
O=C(/C=C/Nc1cccc(O)c1)c1ccccc1 | 0 | / | / | / | -2 | 69*
Nc1nc(Nc2ccc(Cl)cc2)nc2ccccc12 | 0 | -9 | 20 | -16 | -4 | 85*
COc1nc(Cl)nc(Cl)c1Cl (tested in a mixture with another compound) | 83* | / | / | / | / | /
CCN(CC)CC[n+]1ccc2c(C)c3[nH]c4ccc(O)cc4c3c(C)c2c1 | 68* | / | / | / | / | /
Sc1ccc2ccccc2c1CNCc1ccccc1 | -6 | / | / | / | / | /
COc1ccc(C(=O)c2ccccc2)c2c(O)ccc(C(=O)c3ccccc3)c12 | -13 | -3 | 17 | -18 | -3 | 51*
Cc1cc(C(=O)CSc2nc3ccc(Cl)cc3[nH]2)c(C)n1C | -1 | 6 | / | / | 8 | 13
CC[n+]1c(/C=C/N(C)c2ccccc2)oc2ccccc21 | / | / | / | / | -1 | 35
CC1=NOC(=O)/C1=C/c1ccc(-c2ccc(Cl)cc2)o1 | 0 | 10 | 4 | -5 | -6 | 94*
Cc1ccc(C2C(C(=O)c3sc(C)nc3C)=C(O)C(=O)N2CCCN(C)C)o1 (configuration not stated) | 15 | / | / | / | -7 | -6
O=S(=O)(NCCn1ccc2ccccc21)c1ccccc1 | 5 | 4 | 7 | -9 | 0 | -25
C=CC[C@@H](C(=O)O)c1ccccc1 | -7 | / | / | / | / | /
CN(C)c1ccc(/C=c2\sc3n(c2=O)CCCN=3)cc1 | -11 | 37* | 17 | -19 | -4 | 40
COc1ccccc1NS(=O)(=O)c1cccc(C(=O)NN)c1 | -2 | 8 | -94 | 94* | 3 | -14
NC(=O)C[C@@H](N)c1nn[nH]n1 | 4 | / | / | / | / | /
CC(=Nc1ccc(O)cc1)c1sc2ccccc2c1O | 12 | 42* | -10 | 10 | 8 | -46
O=S(=O)(Nc1ccc(S(=O)(=O)N2CCCCC2)cc1)c1ccc(Br)s1 | -3 | 5 | -5 | 6 | -11 | 91*
CCCc1cc(C(=O)Cc2ccc(F)cc2)c(O)cc1O | 14 | 15 | -6 | 11 | -5 | 95*
CCCSc1nnc(NC(=O)c2sc3nc(-c4cccs4)ccc3c2N)s1 | / | 105*[fluorescence artefact?] | / | / | 75 | 31
